# High-throughput results from PubChem BioAssay.
# Runt-CBFb FRET: inhibitors of RUNX1 Runt–CBFb binding, primary screen, biochemical, FRET, Cerulean-Runt, Venus-CBFb, uHTS; inhibition, % at 20 µM; hit rate 0.46% among 220,000; AID 1496, 2009; Runt-related transcription factor 1 (Homo sapiens) + Core-binding factor subunit beta …; Cerulean-Runt/Venus-CBFb FRET ratio 530/480, 1 h;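 active = inhibition over about 50% at 20 µM in the single-dose screen, limit read from the data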;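 note: 0% = DMSO wells and 100% = excess unlabeled CBFb competitor control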
#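 Assay system: Cerulean-tagged RUNX1 Runt domain (FRET donor) fusion protein / Amount: 100 nM each of Venus-CBFb and Cerulean-Runt domain / Medium: Tris buffer pH 7.5 with salts and BSA / Also added: Venus-CBFb 100 nM / Schedule: 1 h complex formation plus 1 h compound treatment, room temperature / Signal: FRET fluorescence / Read-out: loss of energy transfer signal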
# proKLK7 act: proKLK7 zymogen activators, primary screen, biochemical, fluorescence intensity. Kallikrein-7 (Homo sapiens), P49862. purified proKLK7, EDANS-DABCYL substrate fluorescence; 100% is mature enzyme control, 0% vehicle. activation, % at 7 µM. hit rate 0.9% among 370,000;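 active = activation above the mean of all tested compounds plus 3 SD, computed per campaign excluding outliers beyond control limits, cut at about 13% in these data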
# Runt-SMMHC FRET: inhibitors of RUNX1 Runt–CBFb-SMMHC binding, primary screen, biochemical, FRET, Cerulean-Runt, Venus-CBFb-SMMHC, uHTS. Runt-related transcription factor 1 (Homo sapiens) + Core-binding factor subunit beta …. Cerulean-Runt/Venus-CBFb-SMMHC FRET ratio 530/480, 1 h. inhibition, % at 20 µM. hit rate 0.74% among 220,000. AID 1434, 2008;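 active = mean inhibition across duplicate retests at 20 µM reaching about 50%, limit read from the data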;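 note: 0% = DMSO wells and 100% = wells with excess untagged CBFb-SMMHC; inhibitors lower the FRET ratio by blocking Runt binding to CBFb-SMMHC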
# RanGTP-Imp inh: inhibitors of RanGTP-importin-beta interaction, primary screen, biochemical, FRET, CFP-Ran, YFP-importin-beta, homogeneous | hit rate 1.1% among 300,000 | Ran GTPase (GTP-bound) - importin-beta complex | cell-free CFP-Ran/YFP-importin-beta FRET ratio | inhibition, % (concentration not given with the values);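 active = more than half of the replicate wells show a fall in the fluorescence ratio signal beyond about 16%, limit read from the data, passing the limit was not always enough; inconclusive = exactly half of the replicate wells pass the set limit; inactive = fewer than half of replicates pass the limit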;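 note: 0% = DMSO wells and 100% = Ran loaded with GDP instead of GTP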
# MEX-5 binding: MEX-5 zinc finger RNA-binding disruptors – biochemical, C. elegans, fluorescence polarization, MLPCN library, primary screen | Zinc finger protein mex-5 (Caenorhabditis elegans), Q9XUB2 | activity score (negative = inhibition of binding), % at 10 µM | MEX-5/FITC-TCR2 RNA binding; stronger effect = lower value | hit rate 0.38% among 300,000;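 active = inhibition past about -25% in most replicates, and total fluorescence under double the plate's negative control median, limit read from the data; inconclusive = replicates evenly split on the limit, or fluorescence at least double controls; inactive = too little inhibition in most replicates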;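 note: 0% = DMSO and -100% = 5 µM competing unlabeled TCR2 RNA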
# Target sequence (Q9XUB2 whole entry, looked up): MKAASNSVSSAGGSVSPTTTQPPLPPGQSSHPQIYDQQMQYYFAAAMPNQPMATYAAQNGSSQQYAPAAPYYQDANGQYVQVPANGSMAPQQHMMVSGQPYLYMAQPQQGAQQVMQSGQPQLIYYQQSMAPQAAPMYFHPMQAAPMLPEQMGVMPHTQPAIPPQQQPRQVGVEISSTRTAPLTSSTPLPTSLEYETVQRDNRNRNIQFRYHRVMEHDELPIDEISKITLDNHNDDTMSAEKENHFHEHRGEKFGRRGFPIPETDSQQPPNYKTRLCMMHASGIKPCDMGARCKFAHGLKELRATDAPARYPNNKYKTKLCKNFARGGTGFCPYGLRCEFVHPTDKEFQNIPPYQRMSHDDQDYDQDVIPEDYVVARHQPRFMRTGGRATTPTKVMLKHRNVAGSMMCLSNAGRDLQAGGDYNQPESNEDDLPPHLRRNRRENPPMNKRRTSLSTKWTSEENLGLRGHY
# An asterisk follows results filed as active; ? = inconclusive; . = not tested or not shown. Most compounds without a hit are left out; they make up all but 2.1% or so of the library.
SMILES,Runt-CBFb FRET,proKLK7 act,Runt-SMMHC FRET,RanGTP-Imp inh,MEX-5 binding
CCCC1CCC2(CCC(=O)N2CCSc2ccccc2)CC1 (configuration not stated),.,1,.,.,.
CC(C(=O)O)N1C(=O)C2C3CC(C2C1=O)C1C(c2ccccc2)c2sc(=O)[nH]c2SC31 (configuration not stated),18,0,12,74*,-2
CCN1CCN(c2nc3ccccc3nc2C(C#N)S(=O)(=O)c2ccc(C)cc2)CC1 (configuration not stated),1,2,17,82*,-1
Cc1oc2c(C)c3oc(=O)c(CCC(=O)NCCCn4ccnc4)c(C)c3cc2c1C,.,-1,.,5,-2
Oc1c(N=Nc2ccccc2)sc2ccccc12,-6,0,-10,29*,2
CCCn1nc(NC(C)=O)c2cc3cccc(C)c3nc21,.,0,.,69*,2
CCN(CC)CCCNC(=O)c1cc2c(-c3cccc(OC)c3)nn(C)c2s1,.,11,.,-1,-1
CC(C)Cc1nnc(NC(=O)CCC(=O)N2CC(C)CC(C)C2)s1 (configuration not stated),.,0,.,?,-27*
COc1ccccc1CNC(=O)C[C@@H]1C[C@H]2c3cc(N(C)C)ccc3O[C@H]2[C@H](CO)O1,.,0,.,.,.
CCN1C(=O)c2cccc3c(S(=O)(=O)Nc4ccccc4OC)ccc1c23,-1,1,0,0,-1
Nc1ccccc1C(=O)NNC(=O)C(=O)/C=C(\O)c1ccccc1,-3,-1,-4,1,-7
COC(=O)Cc1cc(=O)n2[nH]c(C)nc2n1,-1,1,3,18*,-9
CC1Cc2ccccc2N1C(=O)c1cc2c(=O)n3ccccc3nc2n1C (configuration not stated),0,2,4,0,1
CCCc1cc(N2CCN(C(=O)c3ccco3)CC2)n2c(nc3ccccc32)c1C#N,23,7,65*,31*,-4
COC(=O)c1c(NC(=O)C2COc3ccccc3O2)sc2c1CCN(Cc1ccccc1)C2 (configuration not stated),29,-6,50,69*,-1
CCOC(=O)c1cc2c(ccn2C)n1CC(=O)N1CCCC(C)C1 (configuration not stated),23,0,-15,24*,1
O=c1oc2ccccc2cc1-c1nc2c(s1)CCCC2,52*,-49,42,83*,1
COCCNC(=O)/C(C#N)=C/c1ccc(N2CCOCC2)o1,5,1,14,50*,?
COc1cc2c(cc1OC)CN(Cc1ccc(C)cc1)CC2,.,6,.,?,3
CN1CCN(c2nc(-c3ccccc3)nc(-c3ccccc3)c2C#N)CC1,1,0,-3,-5,-26*
COc1cc(C#N)ccc1OC(=O)c1cccc(S(=O)(=O)N2CCN(C)CC2)c1,.,0,.,6,0
Cc1ccc(C(=O)NNC(=O)c2ccc(S(=O)(=O)N3CCCCC3)cc2)cc1,.,0,.,.,.
CCOC(=O)C1CCN(C(=O)COC(=O)c2c(C)c(CC)nc3ccccc23)CC1,.,0,.,.,.
O=C(C1=NOC2(C1)C(=O)N(Cc1ccccc1)c1ccccc12)N1CCOCC1 (configuration not stated),.,0,.,.,.
COc1ccc(CNC(=O)c2cnc3cc(C)ccn3c2=O)cc1,2,0,5,5,-28*
SMILES,Runt-CBFb FRET,proKLK7 act,Runt-SMMHC FRET,RanGTP-Imp inh,MEX-5 binding
Nc1[nH]c(C(=O)c2ccccc2)c(-c2ccccc2C(F)(F)F)c1C(=O)NCc1cccc2ccccc12,.,0,.,.,.
N#Cc1c(NCCO)nc(NCc2ccccc2)c2c1CCN(Cc1ccccc1)C2,32,.,79*,137*,0
CSc1nnc(N2C(=O)C(O)=C(C(=O)c3ccco3)C2c2cccc(Cl)c2)s1 (configuration not stated),.,0,.,-26,-26*
CCN1CCS/C1=C\C=C\C1=[N+](CC)CCS1,128*,-1,.,6,3
CCN(CC(=O)Nc1ccc(NC(C)=O)cc1)C(=O)c1c(C)nn(Cc2ccc(C)cc2)c1Cl,.,0,.,.,.
COC(=O)[C@]12C[C@H](CC(=O)NCCCN3CCCC3=O)C(=O)N(CCC3=CCCCC3)C1=C[C@H](C(C)C)O[C@@H]2C1CC1,.,0,.,.,.
COCCCN(C(=O)C1=COCCO1)c1c(N)n(Cc2ccccc2)c(=O)[nH]c1=O,.,-3,.,.,.
Cc1ccccc1C(=O)NCCN1CCOCC1,-8,0,-24,2,-2
CCN(CC)c1ccc(/C=C/C(=O)c2ccc(Br)cc2)cc1,-378,0,-192,-331,-51*
O=C1C=C(OCCCl)CC(c2cccc(Cl)c2)O1 (configuration not stated),.,1,.,.,.
Clc1ccc(-c2nc(N3CCCCC3)nc3ccccc23)cc1,5,0,88*,25*,-3
CCOC(=O)c1c(NC(=O)C(C)Sc2cccc[n+]2[O-])sc2c1CCN(Cc1ccccc1)C2 (configuration not stated),112*,.,81*,.,.
O=C(Nc1nccs1)c1ccc[nH]c1=O,.,0,.,-2,-3
Cc1ccc([C@@H]2CC(=O)[C@@H]3CN(S(=O)(=O)c4ccc(C)cc4)[C@H](c4ccccc4)C[C@@H]3N2S(=O)(=O)c2ccc(C)cc2)cc1,.,0,.,.,.
CCN(CC)c1ccc(S(=O)(=O)N2CCOCC2)cc1NC(=O)CSC(=S)N1CCCC1,.,1,.,0,3
CCCN1C2CCCC1CC(NC(=S)Nc1ccc(OC)cc1)C2 (configuration not stated),24,0,71*,1,2
CCn1c(SCC(=O)Nc2ccc(NC(=O)c3ccco3)cc2)nnc1-c1cccs1,.,100*,.,2,-2
COc1ccc(C(=O)NCCNc2nc3ccc(C)cc3cc2C#N)cc1,.,-7,.,65*,-5
CCc1nc(N2CCOCC2)c(C#N)c2c1CCCC2,-2,-1,-2,0,-1
FC(F)(F)c1cc(-c2ccccn2)nc2cc(-c3ccccc3)nn12,-2,-1,-8,-2,3
CCOc1ccc(S(=O)(=O)N(C)c2ccc(OCC(=O)NCCc3ccc(OC)cc3)cc2)cc1,-2,0,-3,7,1
CCCCNc1ccc2c(c1)C1CC2CCN1C(=O)OCc1ccccc1 (configuration not stated),.,0,.,.,.
COC(=O)c1ccc(CNC(=O)c2cc(S(=O)(=O)NCc3ccccc3)ccc2C)cc1,.,1,.,.,.
